Screening results as filed in PubChem.
FGF22 binding: binders of human FGF22 protein, primary screen, FGF22 synaptogenesis inhibitor project, biophysical, thermal shift, single point. actives 1.5% (n = 340,000). AID 651658, 2012. Fibroblast growth factor 22 (Homo sapiens), Q9HCT0. activity (Tm shift, normalised), % at 9.99 µM. recombinant FGF22 thermal shift, SYPRO orange fluorescence; percent of sucrose octasulfate shift, DMSO zero;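 active = mean Tm shift, scaled 0 neutral to 100 positive control, at about 1.3% or above, every replicate too, limit read from the data; inconclusive = no clear call, values can overlap the other calls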
PglD inh: C. jejuni PglD acetyltransferase inhibitors, primary screen, biochemical, DTNB colorimetric, single point. inhibition, % at 12.5 µM. actives 0.098% (n = 360,000). purified PglD enzyme, DTNB colorimetric CoA detection. UDP-N-acetylbacillosamine N-acetyltransferase PglD (Campylobacter jejuni); in the data active = inhibition above about 16%, passing the limit was not always enough; inconclusive = no clear call, values can overlap the other calls
DENV2 CPE rescue: inhibitors of DENV2 cytopathic effect, primary screen, cell-based, plate reader, single concentration; DENV2-infected cells, cytopathic effect rescue; CPE inhibition, % at 9.99 µM; actives 1.7% (n = 350,000); in the data active = CPE inhibition above about 20%, passing the limit was not always enough; inconclusive = no clear call, values can overlap the other calls; tested in BHK-21 cells;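 also: 0% = median of neutral control wells and 100% = median of positive control wells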
Statin myotox sup: suppressors of statin myotoxicity in C2C12 myotubes, primary screen, cell-based, single point, plate reader; C2C12 myotubes + simvastatin, ATP luminescence, 48 h; scaled: DMSO 0, geranylgeraniol control 100; rescue of ATP level, % at 7.49 µM; actives 0.78% (n = 330,000); AID 602340, 2012;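 active = mean ATP rescue above about 67%, or every replicate alone reaching that limit, limit read from the data, passing the limit was not always enough; inconclusive = no clear call, values can overlap the other calls; inactive = mean under the limit and some replicate under it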;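 also: myotubes were challenged with 10 µM simvastatin during compound exposure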
Xi reactivation: activators of inactive X chromosome reactivation, primary screen, imaging, XiGFP fibroblasts, GFP high-content imaging, set 2; AID 743238, 2013; XiGFP mouse fibroblasts, % GFP-positive cells imaging, 3 d; cells co-treated with 5-aza-dC sensitizer; scaled so ellipticine positive control = 100%; activation, % at 7.58 µM; actives 0.055% (n = 360,000);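 active = mean normalized replicate activation at least 10% and every replicate at or above 10%; inconclusive = only one of the two criteria met; inactive = mean below 10% and not all replicates reach 10%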;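 also: 0% = median of on-plate neutral control wells and 100% = ellipticine 6 µM median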
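Material: SV40-immortalized XiGFP fibroblast cells, line 68-5-11 | Buffer or medium: DMEM containing 5-aza-dC | Dosing: One concentration, pinned | Times: 3 d treatment, 15 min room-temperature fixation | Controls: Ellipticine 6 µM positive control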
E-selectin induc: E-selectin induction in HUVECs, primary screen, imaging, HUVEC, immunofluorescence imaging, single point | P16581 | normalized: neutral wells 0, TNF-alpha wells 100 | activation, % at 7.58 µM | actives 0.37% (n = 260,000) | AID 686992, 2013;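 active = mean E-selectin-positive cell signal at least 10% of the positive control, reached in at least 60% of replicates, without over 20% cell loss; inconclusive = no rule given, readout overlaps actives, possibly toxicity-flagged; inactive = the rest, including those meeting only one limit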
Target sequence (P16581 whole entry, looked up): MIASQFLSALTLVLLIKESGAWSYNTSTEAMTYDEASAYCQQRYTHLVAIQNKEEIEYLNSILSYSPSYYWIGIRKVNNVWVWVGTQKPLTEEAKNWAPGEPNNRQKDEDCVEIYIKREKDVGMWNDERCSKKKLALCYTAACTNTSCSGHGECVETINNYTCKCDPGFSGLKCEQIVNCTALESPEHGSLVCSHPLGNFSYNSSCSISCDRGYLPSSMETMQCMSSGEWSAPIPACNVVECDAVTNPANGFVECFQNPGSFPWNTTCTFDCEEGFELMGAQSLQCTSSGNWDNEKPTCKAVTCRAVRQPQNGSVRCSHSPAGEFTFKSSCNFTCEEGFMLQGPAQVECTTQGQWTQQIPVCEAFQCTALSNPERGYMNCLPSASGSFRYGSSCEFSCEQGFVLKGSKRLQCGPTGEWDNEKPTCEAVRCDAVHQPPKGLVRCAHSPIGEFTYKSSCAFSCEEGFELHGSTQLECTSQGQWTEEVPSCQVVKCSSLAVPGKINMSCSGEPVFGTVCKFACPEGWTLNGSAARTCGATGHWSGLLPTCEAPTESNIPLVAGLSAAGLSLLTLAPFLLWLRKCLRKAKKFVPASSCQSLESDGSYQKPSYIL
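Material: HUVEC primary endothelial cells; Amount: 3,000 cells per well; Dosing: single concentration; Medium: EGM-2 growth medium on 0.1% gelatin-coated wells; Read-out basis: percent E-selectin-positive cells; Signal: immunofluorescence imaging; Control set: TNF-alpha, DMSO.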
The depositor's hits bear a star; ? = inconclusive; nt = not tested or not shown. In the library only some 3.3% were active in any assay of this set; here they are far more common.

SMILES	FGF22 binding	PglD inh	DENV2 CPE rescue	Statin myotox sup	Xi reactivation	E-selectin induc
COc1ccc2c(c1)sc(N)[n+]2Cc1cc(C)cc2cccnc12	0	-6	71*	-106	0	0
C[C@@H]1CN([C@@H](C)CO)C(=O)Cc2cc(NC(=O)Nc3ccc(F)cc3)ccc2O[C@@H]1CN(C)Cc1ccc(Cl)c(Cl)c1	0	0	15	108*	0	0
COc1ccc2c3c(n(C)c2c1)[C@@H](CO)N(Cc1ccccc1F)CC31CN(C(=O)C2CC2)C1	0	nt	-1	nt	0	0
Cc1ccc(CSCC(=O)NCc2cccnc2)cc1	0	nt	-2	nt	0	nt
O=C(CCn1cncn1)N1CCCC(N2CCN(c3ccc(F)cc3)CC2)C1 (stereo not given)	0	3	43*	14	0	0
CC(C)NC(=O)N1C[C@@H]2[C@H](c3ccccc31)[C@@H](CO)N2C(=O)c1ccccc1F	1	-2	nt	-10	0	1
CCOc1ccc(/C=N/NC(=O)c2ccc(F)cc2)cc1CN1CC2CC(C1)c1cccc(=O)n1C2 (stereo not given)	0	4	20*	7	nt	nt
CO[C@H](CN(C)S(=O)(=O)c1cn(C)cn1)[C@H](C)CN(C(=O)Nc1ccc(F)cc1)[C@@H](C)CO	0	-2	-5	11	0	0
CS(=O)(=O)Nc1ccc(C2=NN(C(=O)c3ccccc3)C(c3cccs3)C2)cc1 (stereo not given)	0	0	-1	-12	0	4
C=CCN1C(=O)/C(=C2/Sc3ccc(OC)cc3N2C)SC1=Nc1ccccc1	43*	nt	-5	nt	0	1
CC=Cc1ccc2n(c1=O)C[C@H]1[C@H](CO)[C@@H](C(=O)N(C)C)N(Cc3cccc(F)c3)[C@@H]21 (mixture of isomers)	0	0	56*	-18	0	0
COc1ccc2c3c([nH]c2c1)[C@@H](CO)N(C(=O)C1CCOCC1)CC31CCN(C)CC1	0	nt	-7	nt	0	0
COc1ccc(-c2nc(CCl)cs2)cc1	43*	nt	4	nt	0	nt
Cc1noc(C)c1S(=O)(=O)N(C)C[C@@H]1Oc2ccc(NC(=O)NC3CCCCC3)cc2CC(=O)N([C@H](C)CO)C[C@@H]1C	0	-1	12	-38	-1	-3
CC1CCN(C(=O)c2cc(F)c(F)cc2Cl)CC1	nt	-5	nt	135*	nt	nt
C[C@H](NC(=O)C[C@H]1C[C@H]2c3cc(NC(=O)C4CCC4)ccc3O[C@H]2[C@H](CO)O1)c1ccccc1	nt	0	3	3	0	6
C[C@@H]1CN([C@H](C)CO)C(=O)c2cccc(NC(=O)Nc3ccccc3)c2O[C@H]1CN(C)Cc1ccc(C(=O)Nc2ccccc2N)cc1	0	1	2	113*	-1	3
O=C(c1ccncc1)N1C[C@@H]2[C@H](c3ccccc31)[C@H](CO)N2C(=O)c1ccccc1F	1	2	-6	-4	0	0
Cc1cccc(NC(=S)NNC(=O)c2ccccc2Br)c1	nt	5	nt	nt	nt	nt
C[C@@H]1CN([C@@H](C)CO)C(=O)Cc2cc(NC(=O)Nc3ccc(F)cc3)ccc2O[C@H]1CN(C)Cc1ccc(Oc2ccccc2)cc1	0	0	-21	13	0	1
COc1ccc2c3c(n(C)c2c1)[C@@H](CO)N(Cc1ccc(Cl)cc1)CC31CN(CC2CC2)C1	0	nt	4	nt	0	0
Cc1noc(C)c1NC(=O)N(C)C[C@@H]1Oc2ccc(NC(=O)C3CCCCC3)cc2CC(=O)N([C@@H](C)CO)C[C@H]1C	0	-4	-14	18	0	0
COCC(=O)Nc1ccc2c(c1)[C@@H]1C[C@@H](CC(=O)NC3CCCCC3)O[C@H](CO)[C@@H]1O2	0	1	2	-10	0	0
C[C@H](CO)N1C[C@H](C)[C@@H](CN(C)Cc2ccc(Oc3ccccc3)cc2)Oc2ccc(NC(=O)CCCN(C)C)cc2C1=O	1.2*	-8	4	-24	0	-1
